Measured values collected from several papers.
Compare with care: the assays were run in different laboratories.
Target: Mitogen-activated protein kinase kinase kinase 11 (MAP3K11, Homo sapiens, UniProt Q16584)

With O=C(Nc1ccc(Oc2ccc(F)cc2)cc1)N1CCc2ncccc2[C@H]1c1ccc(F)cc1 the remaining binding was 78% (cell-free assay; competition with immobilised ligand; 1 µM).
N[C@@H]1CCN(c2nccc(-c3cnn4ncccc34)n2)C1 has a remaining binding of 99% (binding; 1 µM).
CNC(=O)[C@@H]1CC[C@@H](n2c(-c3ccc4cnccc4c3)nc3ccc(C(=O)NCc4cccc(C(N)=O)c4)cc32)C1 gave a remaining binding of 100% (binding; competition with immobilised ligand; 1 µM).
COc1ccnn2ncc(-c3ccnc(N(C)C)n3)c12 has a remaining binding of 100% (binding; 1 µM).
O=C(c1ccc(Nc2ncc(Cl)c(-c3ccc(Cl)s3)n2)cc1)N1CCC(N2CCCC2)CC1 gave a remaining binding of 13% (binding; competition with immobilised ligand; 1 µM).
For O=c1nc(-c2ccccn2)sc2ccccc12, the remaining binding was 100% (binding; competition with immobilised ligand; 1 µM).
O=C(Nc1c[nH]nc1C(=O)NC1CCNCC1)c1cc(F)cc(F)c1 gave a remaining binding of 99% (binding; competition with immobilised ligand; 1 µM).
The remaining binding of O=C(NCc1ncc(C(F)(F)F)cc1Cl)c1ccc2c(c1)C1(CCS(=O)(=O)CC1)[C@H](C1CC1)N2S(=O)(=O)c1ccc(F)cc1 is reported as 100% (cell-free assay; competition with immobilised ligand; 1 µM).
For Cc1cnn2ncc(-c3ccnc(N(C)C)n3)c2c1, the remaining binding was 100% (binding; 1 µM).
For COc1cccc(CNC(=O)c2nc3scc(COCc4ccc(C(=O)O)cc4)c3c(=O)[nH]2)c1, the remaining binding was 100% (cell-free assay; competition with immobilised ligand; 1 µM).
CN(C)c1nccc(-c2cnn3ncccc23)n1 has a remaining binding of 98% (binding; 1 µM).
Nc1ncc2c(n1)-c1c([nH]c3ccc(C#CC4CC4)cc13)CCCC2 has a remaining binding of 97% (binding; competition with immobilised ligand; 1 µM).
CCN1CCN(Cc2ccc(C(=O)Nc3ccc(C)c(Oc4ccc5c(c4)CC(=O)N5)c3)cc2C(F)(F)F)CC1 gave a remaining binding of 100% (binding; competition with immobilised ligand; 1 µM).
C[C@H](c1cccc(C#N)c1)n1cc(Cl)cc(C(N)=O)c1=N has a remaining binding of 100% (cell-free assay; competition with immobilised ligand; 1 µM).
For O=C(NCCCN1CCOCC1)c1ccc(Nc2ncc(Cl)c(-c3ccc(Cl)s3)n2)cc1, the remaining binding was 13% (binding; competition with immobilised ligand; 1 µM).
CN(C)c1nccc(-c2cnc3ncccn23)n1 has a remaining binding of 88% (binding; 1 µM).
Cn1cc(Cl)c2c(Oc3c(F)cc(Nc4cc(Cl)nc(N)n4)cc3F)ccnc21 has a remaining binding of 100% (cell-free assay; competition with immobilised ligand; 0.1 µM).
The remaining binding of O=C(c1ccc(Nc2nccc(-c3cc4ccccc4s3)n2)cc1)N1CCC(N2CCCC2)CC1 is reported as 57% (binding; competition with immobilised ligand; 1 µM).
CC1CCCN1c1nccc(-c2cnn3ncccc23)n1 (centres unmarked) gave a remaining binding of 100% (binding; 1 µM).
FC(F)(F)Oc1cccc(-c2cnc3ccc(-c4ccncc4)nn23)c1 has a remaining binding of 95% (cell-free assay; competition with immobilised ligand; 5 µM).
